From ChEMBL document CHEMBL5357041, “Discovery of novel β-elemene hybrids with hydrogen sulfide-releasing moiety possessing cardiovascular protective activity for the treatment of atherosclerosis” (RSC Med Chem, 2024)
Calls of active or inactive are those of the source. The calls are words filed in the database; no cut-off is given here.

Legend:
Thoracic aorta [1] = assay: Vasodilation activity against KCl-induced Sprague-Dawley rat thoracic aorta vessels contraction at 1 uM; format: functional
How it was run: (§1)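 Aortic rings of about 2 mm from anesthetized SD rats mounted in Krebs solution at 37 °C under oxygen, preload 9.8 mN, equilibrated about 1 h. Rings contracted with 25 mM K⁺, then compound added cumulatively. Relaxation (%) = (maximum KCl tension − tension after compound)/(maximum KCl tension − preload). ADT-OH served as control; mean ± SD, n = 4.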

Thoracic aorta [2] = assay: Vasodilation activity against KCl-induced Sprague-Dawley rat thoracic aorta vessels contraction at 5 uM; format: functional; how it was run: as §1
Thoracic aorta [3] = assay: Vasodilation activity against KCl-induced Sprague-Dawley rat thoracic aorta vessels contraction at 10 uM; format: functional; how it was run: as §1
Thoracic aorta [4] = assay: Vasodilation activity against KCl-induced Sprague-Dawley rat thoracic aorta vessels contraction at 20 uM; format: functional; how it was run: as §1
Thoracic aorta [5] = assay: Vasodilation activity against KCl-induced Sprague-Dawley rat thoracic aorta vessels contraction at 40 uM; format: functional; how it was run: as §1
[6] = Cytotoxicity against mouse BMDM cells assessed as cell viability at 50 uM incubated for 24 hrs by MTT assay; format: toxicity, cell-based; conditions: BMDM cells (bone marrow-derived macrophages), read-out: Activity
How it was run: (§2)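 Primary bone marrow macrophages taken from 6-week-old male C57 mice and cultured 6–7 days before use. Compounds dosed for 24 h, then MTT added for 4 h and formazan dissolved in DMSO; absorbance read at 570 nm. Triplicate wells; medium-only and untreated-cell controls; mean ± SD, n = 4.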

[7] = Cytotoxicity against mouse BMDM cells assessed as cell viability at 100 uM incubated for 24 hrs by MTT assay; format: toxicity, cell-based; conditions: BMDM cells (bone marrow-derived macrophages), read-out: Activity; how it was run: as §2
RAW264.7 = assay: Lipid lowering activity in ox-LDL stimulated mouse RAW264.7 cells at 50 uM by oil red O staining based microscopic analysis; format: functional, cell-based
How it was run: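 RAW 264.7 cells allowed to adhere 2 h, then exposed to ox-LDL (50 μg/mL) plus compound (50 μM) for 24 h. Cells fixed in 4% paraformaldehyde, stained with oil red O, rinsed in 60% isopropanol and counterstained with hematoxylin. Oil red O-positive area percentage quantified microscopically; ANOVA used.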

HUVEC [8] = assay: Inhibition of H2O2-induced oxidative damage in HUVECs preincubated for 24 hrs followed by H2O2 addition and measured after 2 hrs by MTT method; format: functional, cell-based; conditions: Homo sapiens, time 26.0 hrs
How it was run: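 HUVECs were seeded and grown 24 h at 37 °C, 5% CO₂, then given compound (0.5, 5 or 20 μM) for 24 h. Control and model wells received serum-free medium instead. Model and treated wells were then exposed to 1 mM H₂O₂ for 2 h, followed by MTT for 4 h, DMSO, and absorbance at 570 nm. Trolox was the positive control; mean ± SD, n = 5.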

HUVEC [9] = assay: Cytotoxicity against HUVECs at 0.5 to 200 uM incubated for 24 hrs by MTT assay; format: toxicity, cell-based; conditions: human, dose 0.5-200 µM
How it was run: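 HUVECs bought from ATCC; compounds given for 24 h, then MTT (5 mg/mL, 20 μL/well) added for 4 h. Formazan dissolved in DMSO and absorbance read at 570 nm. Medium-only and untreated-cell wells served as controls.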

[10] = Induction of H2S release in phosphate buffer at 100 uM measured upto 150 mins under L-cysteine stimulated condition by microplate reader analysis; conditions: 2.5 h
How it was run: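 Compound (100 μM) incubated with 1 mM L-cysteine in phosphate buffer at 37 °C, sampled at 0–150 min. Each sample quenched with zinc acetate and trichloroacetic acid, then N,N-dimethyl-p-phenylenediamine and FeCl₃ in HCl added. Absorbance read at 670 nm after 10 min; H₂S quantified against a NaHS standard curve (5–150 μM).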

SMILES	Activity (Thoracic aorta [1]) [%]	Activity (Thoracic aorta [2]) [%]	Activity (Thoracic aorta [3]) [%]	Activity (Thoracic aorta [4]) [%]	Activity (Thoracic aorta [5]) [%]	viability at 24 h, 50 µM [6] [%]	viability at 24 h, 100 µM [7] [%]	Activity (RAW264.7)	inhibition (HUVEC [8])	Activity (HUVEC [9])	Activity [10] [µM]
C=C[C@]1(C)CC[C@@H](C(=C)COCCCCOc2ccc(C(N)=S)cc2)C[C@H]1C(=C)C	4.61	4.13	17.37	15.38	30.23	163	14.9				
C=C[C@]1(C)CC[C@@H](C(=C)COC(=O)CCCCCC(=O)Oc2ccc(-c3nc(=O)ss3)cc2)C[C@H]1C(=C)C	-0.4	4.76	2.38	7.08	8.22	323	391	Active			
C=C[C@]1(C)CC[C@@H](C(=C)COC(=O)CCCCCC(=O)Oc2ccc(C(N)=S)cc2)C[C@H]1C(=C)C	1.2	4.53	2.67	4.19	6.38	177	219				
C=C[C@]1(C)CC[C@@H](C(=C)C)C[C@H]1C(=C)COC(=O)C(NC(=O)CCCCC1CCSS1)C(C)CC (stereo not given in full)	1.1	2.78	-3.6	5.16	14.67	672	882				
C=C[C@]1(C)CC[C@@H](C(=C)CO)C[C@H]1C(=C)C	0.09	4.63	5.63	27.81	53.06	275	281		Active	Non-Toxic	
C=C[C@]1(C)CC[C@@H](C(=C)COC(=O)CCCCC2CCSS2)C[C@H]1C(=C)C (stereo not given in full)	-3.41	-5.69	6.38	8.99	11.51	296	378				
C=C[C@]1(C)CC[C@@H](C(=C)C)C[C@H]1C(=C)COC(=O)CCC(=O)OCCOc1ccc(-c2cc(=S)ss2)cc1	7.47	-8.64	14.98	13.2	7.43	244	262				
C=C[C@]1(C)CC[C@@H](C(=C)COC(=O)/C=C\C(=O)OCCOc2ccc(-c3cc(=S)ss3)cc2)C[C@H]1C(=C)C	-4.07	1.54	7.28	12.57	10.78	99	89.7				
C=C[C@]1(C)CC[C@@H](C(=C)COC(=O)C(NC(=O)CCCCC2CCSS2)C(C)CC)C[C@H]1C(=C)C (stereo not given in full)	-5.9	-8.16	2.19	1.21	14.47	208	268				
C=C[C@]1(C)CC[C@@H](C(=C)COC(=O)C(NC(=O)CCC(=O)OCCOc2ccc(-c3cc(=S)ss3)cc2)C(C)CC)C[C@H]1C(=C)C (stereo not given in full)	1.7	3.38	-6.76	4.83	14.29	295	584				100
C=C[C@]1(C)CC[C@@H](C(=C)COC(=O)CCC(=O)OCCOc2ccc(-c3nc(=O)ss3)cc2)C[C@H]1C(=C)C	-0.71	10.11	17.84	26.82	34.29	266	254	Active			
O=C(O)CCCCC1CCSS1 (stereo not drawn) [LIPOIC ACID, ALPHA]											20
C=C[C@]1(C)CC[C@@H](C(=C)COCCCCCCCCOc2ccc(C(N)=S)cc2)C[C@H]1C(=C)C	-4.54	1.71	8.86	12.44	19.64	74.5	27.1	Active			
C=C[C@]1(C)CC[C@@H](C(=C)COCCCCCCOc2ccc(C(N)=S)cc2)C[C@H]1C(=C)C	6.68	4.72	0.07	10.31	12.18	279	17.1				
C=C[C@]1(C)CC[C@@H](C(=C)COC(=O)CCCCCCC(=O)Oc2ccc(-c3cc(=S)ss3)cc2)C[C@H]1C(=C)C	12.81	5.04	0.55	7.96	14.68	189	202				
C=C[C@]1(C)CC[C@@H](C(=C)C)C[C@H]1C(=C)COC(=O)C(NC(=O)CCC(=O)OCCOc1ccc(-c2cc(=S)ss2)cc1)C(C)CC (stereo not given in full)	0.64	2.75	6.75	7.93	13	269	272				
NC(=S)c1ccc(O)cc1											50
C=C[C@]1(C)CC[C@@H](C(=C)C)C[C@H]1C(=C)COC(=O)CCCCC1CCSS1 (stereo not given in full)	-19.8	-2.4	20.75	24.52	17.27	157	336				
C=C[C@]1(C)CC[C@@H](C(=C)COC(=O)CCC(=O)OCCOc2ccc(-c3cc(=S)ss3)cc2)C[C@H]1C(=C)C	1.27	6.87	11.63	12.67	12.14	264	349				100
C=C[C@]1(C)CC[C@@H](C(=C)COC(=O)CCCCCC(=O)Oc2ccc(-c3cc(=S)ss3)cc2)C[C@H]1C(=C)C	-1.15	6.64	6.99	16.08	21.17	232	459				
